Among the data in ChEMBL document CHEMBL5712902, “Enhanced Anti-lymphoma Activity of CAR19-iNKT Cells Underpinned by Dual CD19 and CD1d Targeting” (Cancer Cell, 2018) are Activity values, retold here.

Calls of active or inactive are those of the source. No cut-off for these calls is given here.

Data set [1] has as its system U-266. In words: Upregulation of CD1D mRNA expression in human U-266 cells at 10^-6 M upto 96 hrs by RT-PCR analysis. In kind it is functional, cell-based. The following applies: dose 1.0 10^-6M. In a few lines: (§1)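 U266 cells were harvested in exponential growth and treated with 10^-6 M ATRA, 10^-6 M GSK343, or both, each diluted from a 1 mM 1000x PBS stock. Vehicle control was 0.01% DMSO. Incubation ran up to 96 hr, then CD1D mRNA was read by RT-PCR or CD1d protein by flow cytometry at set time points.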

Data set [2] deals with U-266. In words: Upregulation of CD1D protein expression in human U-266 cells at 10^-6 M upto 96 hrs by flow cytometric analysis. The format is functional, cell-based. The following applies: dose 1.0 10^-6M. In a few lines:
as §1

The subject of data set [3] is CLL cell. In words: Upregulation of CD1D mRNA expression in human CLL cells at 10^-6 M upto 96 hrs by RT-PCR analysis. In kind it is functional, cell-based. The settings on record: dose 1.0 10^-6M. A digest of the protocol: (§2)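 Primary CLL cells were treated with 10^-6 M ATRA, freshly prepared in DMSO, protected from light and diluted to a 1 mM 1000x stock in PBS. Vehicle control was 0.01% DMSO. Cells were incubated for up to 96 hr, then CD1d was read by RT-PCR for mRNA or flow cytometry for surface protein at set time points.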

Data set [4] deals with CLL cell. In words: Upregulation of CD1D protein expression in human CLL cells at 10^-6 M upto 96 hrs by flow cytometric analysis. The settings on record: dose 1.0 10^-6M. In kind it is functional, cell-based. In a few lines: as §2
On the technique in general: A flow cytometer gives signals particle by particle.

Data set [5] is described as follows: Cytotoxicity against human CLL cells assessed as reduction in cell viability at 10^-6 M after 48 to 96 hrs by tryphan blue assay. The format is toxicity, cell-based. The following applies: 1 µM, time 48-96 hrs, dose 1 10^-6M.
Data set [6] relates to U-266. In words: Upregulation of CD1D mRNA expression in human U-266 cells at 10^-6 M upto 96 hrs in presence of GSK343 by RT-PCR analysis. In kind it is functional, cell-based. The following applies: dose 1.0 10^-6M. A digest of the protocol:
as §1

Data set [7] relates to U-266. In words: Upregulation of CD1D protein expression in human U-266 cells at 10^-6 M upto 96 hrs in presence of GSK343 by flow cytometric analysis. In kind it is functional, cell-based. The following applies: dose 1.0 10^-6M. In a few lines:
as §1

Turning to `CCCc1cc(C)[nH]c(=O)c1CNC(=O)c1cc(-c2ccnc(N3CCN(C)CC3)c2)cc2c1cnn2C(C)C`, the result in the data set with U-266 [1] and in the data set with U-266 [2] was inactive.

Consider `CC1=C(/C=C/C(C)=C/C=C/C(C)=C/C(=O)O)C(C)(C)CCC1` [TRETINOIN], for which the result with CLL cell [3], in the data set with CLL cell [4], with U-266 [6] and in the data set on U-266 [7] was Active. The Activity result in data set [5] is given as “Non-Toxic”.
